# PvdQ inh – P. aeruginosa PvdQ acylase inhibitors, primary screen, biochemical, fluorescence, plate reader and imaging, single point; inhibition, % at 10 µM; AID 488965, 2010; PvdQ acylase [Pseudomonas aeruginosa LESB58]; 340,000 compounds, 0.063% hits; purified PvdQ acylase; in the data active = inhibition above about 30%, passing the limit was not always enough;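 also: 0% = vehicle neutral wells and 100% = reference inhibitor wells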
# SR-BI uptake up – activators of SR-BI mediated DiI-HDL uptake, primary screen, ldlA[mSR-BI] CHO cells, DiI fluorescence | 3 h; 100 = double the neutral-control signal | activation, % at 12.5 µM | 320,000 compounds, 0.096% hits;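 active = mean replicate activation of at least 60% and every replicate at or above 60%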;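 also: 0% = median plate neutral-control signal and 100% = twice that signal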
#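 System: CHO ldlA[mSR-BI] cells / Medium: HEPES-buffered (25 mM, pH 7.4) F12 plus 0.5% BSA / Probe or stimulus: labelled HDL, 10 µg/mL / Doses: single compound concentration, delivered by pin transfer / Schedule: 3 h, 37 °C / Measured by: DiI fluorescence, bottom read / Measure: cell-associated DiI fluorescence as measure of HDL uptake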
# dFosB activator – activators of delta FosB homodimer, primary screen, biochemical, fluorescence polarization, TAMRA-CDK5 oligo, single point. 340,000 compounds, 0.99% hits. activation, % at 25 µM. Protein FosB (Mus musculus), P13346. purified delta FosB; percent of positive-control signal above neutral wells;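 active = mean activation above about 17%, with every replicate also reaching it, limit read from the data, passing the limit was not always enough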
# Ecoli rRNA inh – reduced GFP signal of wild-type E. coli, primary screen, bacterial rRNA inhibitor project, GFP/RFP fluorescence, OD600, single point; E. coli WT GFP vs humanized-ribosome RFP mutants, 24 h; active compounds read low; DMSO median 0, no signal -100; GFP signal change (wild-type ribosome), % (test concentration not listed); 350,000 compounds, 1.6% hits; AID 720706, 2013;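 active = significant combined selectivity score with lowered wild-type GFP, culture density cut under 30%, mutant RFP and density less affected; inactive = any of these conditions unmet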
# XiGFP reactiv – activators of inactive X chromosome reactivation, primary screen, imaging, XiGFP fibroblasts, GFP high-content imaging, set 2. XiGFP mouse fibroblasts, % GFP-positive cells imaging, 3 d; cells co-treated with 5-aza-dC sensitizer; scaled so ellipticine positive control = 100%. activation, % at 7.58 µM. 360,000 compounds, 0.055% hits;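 active = mean normalized replicate activation at least 10% and every replicate at or above 10%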;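 also: 0% = median of on-plate neutral control wells and 100% = ellipticine 6 µM median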
#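 Schedule: 3 d treatment, 15 min room-temperature fixation; system: 68-5-11 XiGFP fibroblast line; buffer or medium: DMEM plus 5-aza-dC sensitizer; control set: ellipticine 6 µM positive control; compound: one concentration, pinned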
# SR-BI DiI inh – inhibitors of SR-BI mediated HDL lipid uptake, primary screen, ldlA[mSR-BI] cells, fluorescence, single point; Scavenger receptor class B member 1 (Mus musculus), Q61009; ldlA[mSR-BI] CHO cells, DiI-HDL uptake fluorescence, 3 h; inhibition, % at 12.5 µM; 320,000 compounds, 0.96% hits; AID 488896, 2010;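 active = mean replicate inhibition of at least 70% and a set share of replicates each scoring 70 or more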;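 also: 0% = median of neutral control wells and 100% = median of positive control wells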
# Target sequence (Q61009 whole entry, looked up): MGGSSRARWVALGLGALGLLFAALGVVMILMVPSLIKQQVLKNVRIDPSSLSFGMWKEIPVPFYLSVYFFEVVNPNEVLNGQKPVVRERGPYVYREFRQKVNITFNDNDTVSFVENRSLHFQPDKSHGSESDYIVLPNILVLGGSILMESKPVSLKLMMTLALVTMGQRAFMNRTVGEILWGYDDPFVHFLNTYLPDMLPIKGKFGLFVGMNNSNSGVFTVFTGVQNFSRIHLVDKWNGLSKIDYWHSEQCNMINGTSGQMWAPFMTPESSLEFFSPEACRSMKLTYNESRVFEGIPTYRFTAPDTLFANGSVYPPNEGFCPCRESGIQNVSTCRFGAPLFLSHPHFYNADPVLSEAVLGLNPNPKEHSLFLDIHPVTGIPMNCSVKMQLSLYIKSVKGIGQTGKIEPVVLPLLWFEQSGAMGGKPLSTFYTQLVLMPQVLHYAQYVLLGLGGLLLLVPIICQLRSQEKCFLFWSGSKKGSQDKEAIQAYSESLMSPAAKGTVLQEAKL
# Starred values were filed as active, the others as inactive; . = no result given; ! = not active in a repeat. Compounds with a hit are over-represented: about 2.6% of the library has one in this group of screens.
SMILES,PvdQ inh,SR-BI uptake up,dFosB activator,Ecoli rRNA inh,XiGFP reactiv,SR-BI DiI inh
O=C(Nc1cccnc1)/C(N=Nc1ccc(Cl)c(C(F)(F)F)c1)=C(\O)c1ccccc1,-19,-77,-9,.,.,77*
Cc1cccc2cc(-c3ccccc3)c(-c3ccccc3)c[n+]12,-3,15,-12,-42*,0,-15
CCCCc1ccc(NC(=S)Nc2ccc(Nc3ccc(OC)cc3)cc2)cc1,8,-81,-5,.,0,81*
COc1ccc(Cl)cc1Nc1nc(NCCO)nc(N2CCCCC2)n1,3,-27,-2,11,0,27
Cn1c(SCC(=O)Nc2ccc(F)cc2)nnc1-c1cccnc1,-15,14,-8,6,0,-14
COc1cc(N)c(Cl)cc1C(=O)N[C@H]1CCN(CCCOc2ccc(F)cc2)C[C@H]1OC,-3,-75,-6,.,0,75*
CCCCCCCCCCOC(=O)C[N+](C)(C)C/C=C(/C)Cl,-10,2,6,6,0,-2
CC(C)CC(NC(=O)C1CCCN1C(=O)OC(C)(C)C)C(=O)NCC(N)=O (stereo unspecified),-14,30,4,.,.,1
O=C(Nc1ccc(Cl)c(Cl)c1)Nn1cnnc1,-27,-8,-3,-22*,0,8
CCNC(=S)N(CCc1c(C)[nH]c2ccc(F)cc12)Cc1cccnc1,-7,-11,-6,-27*,0,11
COCCNC(=O)/C(C#N)=C/C(C)=C/c1ccccc1,-11,1,0,-22*,0,-1
COc1ccc2sc(N(CCCN(C)C)C(=O)c3ccc(C(=O)c4ccccc4)cc3)nc2c1,6,-2,22*,-19,0,2
O=C(Nc1ccc(N2CCCC2)cc1)c1cc(Cl)ccc1Cl,2,-40,135*,18,0,40
Cc1ccc(S(=O)(=O)Nc2cccc(-c3ccc(N4CCCCCC4)nn3)c2)cc1,-2,-18,-7,-23*,0,18
O=C(c1cnn(C(=O)c2ccco2)c1)c1cc(Cl)cc(Cl)c1O,-9,7,-9,-25*,1,-7
CC(C)CCN(C(=O)Nc1ccc(Cl)cc1)C1CCN(C(C)C)CC1,2,-9,2,-35*,0,9
CCOc1cccc(/C=N/NC(=S)Nc2ccccc2[N+](=O)[O-])c1O,-12,-128,-3,2,0,128*
O=C(NCc1cccnc1)c1ccc(COc2ccccc2Cl)o1,-4,4,-6,-24,0,-4
Nc1nc(SCC(=O)Nc2ccc([N+](=O)[O-])cc2)[nH]c(=O)c1NC(=O)c1ccc(Br)cc1,8,8,50*,6,0,-8
Cc1cc(C)nc(N/N=C/c2ccccc2OCc2ccc(Br)cc2)n1,-1,5,-5,2,0,-5
CC(C)CNC(=O)NC(=O)COC(=O)c1cc([N+](=O)[O-])ccc1NCc1ccccc1Cl,.,.,.,16,0,.
CCC1(C(=O)OC)NC(c2ccco2)C2C(=O)N(c3ccc(C)cc3)C(=O)C21 (stereo unspecified),-16,158*,0,.,.,-158
COc1cc2nc(NCC3CCCO3)n3nc(-c4cccnc4)nc3c2cc1OC (stereo unspecified),-13,-54,1,.,.,54
O=C(OCc1ccccc1F)c1cc2ccccc2cc1O,-14,15,-4,4,0,-15
CCC(=O)N1N=C(c2cccs2)CC1c1ccc(OC)cc1 (stereo unspecified),0,-10,-5,-1,0,10
